# Screening results deposited in PubChem by several laboratories.
# Shown are actives, neighbours in structure and some others; about 4.7% of the full set was active somewhere.
# RGS4 inh = inhibitors of human RGS4; P49798; HEK293 M3R/RGS4 inducible, Fluo-4 calcium flux; active compounds read high; triggered by carbachol at its EC20; 0.45% of 310,000 active; AID 463165; B-score at 10 µM;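 active = B-score, a plate-corrected calcium signal, over three deviations above library mean, with baseline fluorescence within five deviations of library mean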;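 note: RGS4 expression induced by doxycycline in cells with stable M3 receptor; B-score is computed from the integrated fluorescence ratio over baseline after carbachol; higher B-score means a larger calcium signal and so more RGS4 inhibition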
# MrgX1 antagonist = human MrgX1 receptor antagonism, primary screen. Q96LB2. MRGX1-HEK293 calcium flux, Fluo-4, BAM8-22 antagonism; active compounds read low. B-score at 10 µM. 1.3% of 310,000 active. AID 588676;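 active = calcium-response B-score plate-corrected more than 3 library SD below zero, starting fluorescence within 5 deviations, no agonist response on first addition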;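 note: peak minus trough fluorescence over baseline after final BAM8-22 challenge near maximal dose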
# KCC2 mod = modulators of human KCC2 chloride dependent transport | 2.2% of 190,000 active | Q9H2X9 | AID 1456 | B-score of Tl+ flux slope (higher = more flux/activation; lower = inhibition) at 10 µM | KCC2 cells, thallium flux FluoZin-2 fluorescence;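 active = thallium flux slope and its plate-corrected score both differing from the plate sample mean at a set confidence after two filtering rounds, in either direction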;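 note: slope of fluorescence scaled to starting intensity during 10 to 20 s after thallium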
# MrgX1 agonist = activates human MrgX1 receptor signaling; Q96LB2; MrgX1-HEK293 cells, Fluo-4 calcium fluorescence, agonist mode; active compounds read high; B-score at 10 µM; 0.44% of 310,000 active;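 active = calcium response B-score plate-corrected fluorescence ratio at least 3 library SD, with starting fluorescence B-score inside 5 SD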
#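 Test system: HEK293 cells stably expressing human MrgX1 receptor; Input: fifteen thousand cells per well; Dosing: compound delivered in addition one of three; Schedule: overnight seeding, then 1 h dark dye loading; Technique: Fluo-4 NW calcium fluorescence; Measure: B-scored fluorescence response ratio; Controls: positive and negative controls per plate.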
# RGS4 pot = RGS4 potentiation or activation; B-score at 10 µM; AID 463111; 0.92% of 310,000 active; HEK293 M3R/inducible RGS4, carbachol calcium flux Fluo4; active compounds read low;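 active = B-score of the integrated calcium signal more than 4 SD below the library mean, with starting fluorescence not abnormally high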;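 note: negative B-score means reduced calcium response which marks RGS4 activation or potentiation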
#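 Material: Inducible-RGS4 HEK293 cells carrying M3 receptor; also added: carbachol at ECmax as muscarinic agonist stimulus; incubation: compound preincubation 20 min at room temperature before agonist; signal: Fluo4-AM (2 µM) calcium-flux fluorescence, kinetic read; measure: integrated calcium ratio converted to B score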
# MrgX1 allo act = human MrgX1 positive allosteric modulation, primary screen; MrgX1-HEK293, Fluo-4 calcium flux, FDSS; active compounds read high; Q96LB2; 0.63% of 310,000 active; B-score at 10 µM;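 active = plate-corrected calcium response at least 3 library SD above typical, normal starting fluorescence, not activating the receptor alone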;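 note: compound read alongside a low EC10 to EC30 dose of BAM8-22 agonist; peak minus trough fluorescence over baseline measured at the second addition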
# KCC2 sec1 = confirmation of human KCC2 transport modulators. shares compounds with KCC2 mod. normalised thallium flux (F/F0 slope) at 10 µM. HEK293-KCC2, thallium flux, FluoZin2 fluorescence; active compounds read high. 15% of 3,700 active;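 active = thallium flux slope above the same plate's solvent-only control mean plus 3 SD; inconclusive = the two replicate wells disagree; inactive = no significant difference from solvent-only control wells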
# KCC2 bumet counter = thallium flux persisting under bumetanide in KCC2 cells, counter-screen secondary assay; normalized thallium flux at 10 µM; HEK293-KCC2 + bumetanide/ouabain, thallium flux FluoZin2; active compounds read high; shares compounds with KCC2 mod; 49% of 3,700 active;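 active = thallium entry rate above the same plate's blocked-transporter control wells by more than 3 SD; inconclusive = the two repeat wells disagree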;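 note: raw slope of fluorescence over initial fluorescence between 10 and 20 s after thallium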
# KCC2 sec2 = KCC2 (human) modulation, second secondary assay. shares compounds with KCC2 mod. HEK293-KCC2, thallium flux FluoZin2 fluorescence; actives lie on both sides; F/F0 rise rate, 10–20 s post-thallium. normalized thallium flux at 10 µM. 23% of 3,700 active. AID 1715;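 active = thallium flux slope more than 3 SD above or below the plate's solvent-only control mean, mostly below; inconclusive = the two repeat wells disagreed; inactive = no significant shift from solvent-only controls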
# HEK counter1 = counter-screen for KCC2 modulators: effect in parental HEK293 cells; thallium flux rate (normalised fluorescence) at 10 µM; shares compounds with KCC2 mod; 46% of 3,700 active; AID 1716; thallium flux FluoZin2, ouabain; baseline-ratio fluorescence slope, 10–20 s after thallium;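 active = thallium flux rate significantly above the same plate's solvent-only control wells, beyond their mean plus 3 SD; inconclusive = the two replicate wells gave conflicting results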
# KCC2 ouabain = modulates human KCC2 on retest with ouabain. shares compounds with KCC2 mod. HEK293-KCC2, thallium flux FluoZin2 fluorescence; bidirectional: low = inhibitor, high = activator. raw Tl+ flux slope (below DMSO = inhibition, above = activation) at 10 µM. 48% of 3,700 active;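 active = thallium flux slope beyond 3 SD from same-plate DMSO control mean in most replicates, usually higher, sometimes lower; inconclusive = repeat tests gave conflicting results; inactive = no significant difference from controls in most replicates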;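 note: slope of initial-normalized fluorescence between seconds 10 and 20 after thallium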
# HEK293 Tl flux2 = acts in parental HEK cells, second KCC2 counter-screen. shares compounds with KCC2 mod. HEK293 parental, thallium flux FluoZin-2 fluorescence slope. thallium flux slope at 10 µM. 33% of 3,700 active. AID 1718;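 active = thallium flux slope above the same plate's solvent-control mean plus 3 SD in both duplicate wells; inconclusive = duplicate wells that disagreed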;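 note: run without ouabain in cells lacking the KCC2 cotransporter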
# Hits are given with their value; n = inactive; u = inconclusive; x = no result given.
SMILES,RGS4 inh,MrgX1 antagonist,KCC2 mod,MrgX1 agonist,RGS4 pot,MrgX1 allo act,KCC2 sec1,KCC2 bumet counter,KCC2 sec2,HEK counter1,KCC2 ouabain,HEK293 Tl flux2
CCSc1ccc([C@@H]2[C@H]3C(=O)N(C)C(=O)[C@H]3[C@]3(C(=O)OC)CCCCN23)cc1OC,x,n,x,n,x,n,x,x,x,x,x,x
CN1CCc2c(sc3c2C(=O)NC(/C=C\c2ccccc2)N3)C1 (configuration not stated),n,n,n,n,n,n,x,x,x,x,x,x
Cc1ccc(C)c(NC(=O)C2CC(=O)N(C3CCCCC3)C2)c1 (configuration not stated),n,n,x,n,n,n,x,x,x,x,x,x
CCC1CCCCN1C(=O)CSc1nnc(-c2c[nH]c3ccccc23)o1 (configuration not stated),n,n,-3.33,n,n,n,n,n,n,n,0.0222,u
CCN1C(=O)/C(=C/N2CC(C)CC(C)C2)SC1=S (configuration not stated),n,n,n,n,n,n,x,x,x,x,x,x
COc1cc(C(=S)N2CCOCC2)ccc1OC(=O)Cc1ccc(F)cc1,n,n,-4.81,n,n,n,n,n,0.0285,n,0.0152,n
O=C(COc1ccc2c(c1)oc(=O)c1ccccc12)NCC1CCC(C(=O)O)CC1 (configuration not stated),n,n,x,n,n,n,x,x,x,x,x,x
Cc1cc(NC(=O)CCC(=O)N(Cc2ccco2)C2(C(=O)NC3CCCCC3)CCN(C)CC2)no1,n,n,-5.9,n,n,n,n,n,n,n,n,n
COc1cc2c(cc1OC)CN(C(=O)c1ccc([N+](=O)[O-])o1)CC2,n,n,n,n,n,n,x,x,x,x,x,x
O=C(O)CCc1ccc(-c2ccc(F)cc2)n1CCC(=O)O,n,n,3.2,n,n,n,n,u,n,n,n,n
CCOc1ccc(NC(=O)CCNC(=O)C2CCN(S(=O)(=O)c3ccccc3)CC2)cc1,n,n,x,n,n,n,x,x,x,x,x,x
O=C(O)/C=C/c1ccccc1Oc1ccc(Cl)cc1Cl,n,n,-6.6,n,n,n,n,0.006,0.021,n,u,n
COc1cccc(-n2nc(C(=O)N3CC(C)CC(C)C3)c3ccccc3c2=O)c1 (configuration not stated),n,n,4.4,n,n,n,n,n,n,n,n,n
O=C(/C=C/c1cccs1)Nc1scc(-c2ccccc2)c1C(=O)O,n,x,-4.2,x,n,x,n,u,0.021,n,0.014,n
COC(=O)C1CCCN1S(=O)(=O)c1ccccc1NC(=O)c1cc(OC)c(OC)c(OC)c1 (configuration not stated),n,n,x,n,n,n,x,x,x,x,x,x
Cc1ccccc1OC(C)C(=O)NCc1cccnc1 (configuration not stated),n,n,n,n,n,n,x,x,x,x,x,x
Cc1cc(=S)nc(-c2ccccn2)[nH]1,n,n,81,n,n,n,0.037,0.048,n,0.041,0.043,0.016
COc1cc(OC)c(NC(=O)C(=O)CC(=O)c2ccc(C)cc2C)cc1Cl,n,n,16.4,n,n,n,n,0.0462,n,0.0191,n,0.0123
COc1ccc(CN2C(=O)c3cccnc3C2=O)cc1S(=O)(=O)N(C)Cc1ccco1,n,n,x,n,n,n,x,x,x,x,x,x
